Experimental data published in ChEMBL document CHEMBL4371011, “Pyrrolone Derivatives as Intracellular Allosteric Modulators for Chemokine Receptors: Selective and Dual-Targeting Inhibitors of CC Chemokine Receptors 1 and 2” (J Med Chem, 2018).
Several values for one entry are separate records, joined by “and”; a condition that tells them apart may be missing. Equal entries are not always repeated. Activity calls are given as the source filed them. The calls are words filed in the database; no cut-off is given here.

Legend:
[1] = target: T1, C-C chemokine receptor type 2 (Homo sapiens, UniProt P41597); assay: Displacement of [3H]-CCR2-RA-[R] from human TEV protease site linked CCR2b expressed in human U20S cell membranes co-expressing Gal4-VP16 transcription factor after 120 mins by scintillation spectrometry
Target sequence in this assay (P41597 whole entry, the tested form may be a part): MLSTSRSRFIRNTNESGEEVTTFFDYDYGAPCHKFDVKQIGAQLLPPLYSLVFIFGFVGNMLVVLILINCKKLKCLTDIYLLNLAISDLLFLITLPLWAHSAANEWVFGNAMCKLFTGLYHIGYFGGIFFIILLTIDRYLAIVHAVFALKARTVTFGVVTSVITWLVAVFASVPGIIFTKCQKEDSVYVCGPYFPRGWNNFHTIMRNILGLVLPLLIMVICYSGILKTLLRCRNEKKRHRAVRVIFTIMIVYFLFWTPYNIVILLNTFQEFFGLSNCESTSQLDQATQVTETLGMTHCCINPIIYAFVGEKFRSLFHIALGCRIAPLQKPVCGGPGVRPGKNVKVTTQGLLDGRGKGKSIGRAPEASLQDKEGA

[2] = target: T2, C-C chemokine receptor type 1 (Homo sapiens) (UniProt P32246); assay: Displacement of [3H]-CCR2-RA-[R] from human TEV protease site linked CCR1 expressed in human U20S cell membranes co-expressing Gal4-VP16 transcription factor at 1 uM after 120 mins by scintillation spectrometry relative to control
T2 sequence (whole entry): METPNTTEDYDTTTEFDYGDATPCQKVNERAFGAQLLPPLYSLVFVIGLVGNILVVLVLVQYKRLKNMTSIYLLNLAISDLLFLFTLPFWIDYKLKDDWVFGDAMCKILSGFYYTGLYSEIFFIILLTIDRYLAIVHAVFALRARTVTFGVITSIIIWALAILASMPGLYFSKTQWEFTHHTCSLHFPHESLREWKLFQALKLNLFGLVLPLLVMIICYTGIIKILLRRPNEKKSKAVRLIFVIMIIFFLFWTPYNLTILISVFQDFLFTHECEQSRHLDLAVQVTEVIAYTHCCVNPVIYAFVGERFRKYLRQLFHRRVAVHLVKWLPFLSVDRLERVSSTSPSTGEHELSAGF

[3] = target: T3, C-C chemokine receptor type 1 (Homo sapiens, UniProt P32246); assay: biochemical
T3 sequence (P32246 whole entry): T2 sequence (whole entry)

[4] = target: T1, C-C chemokine receptor type 2; assay: Displacement of [3H]-CCR2-RA-[R] from human TEV protease site linked CCR2b expressed in human U20S cell membranes co-expressing Gal4-VP16 transcription factor at 1 uM after 120 mins by scintillation spectrometry relative to control
Target sequence in this assay (P41597 whole entry, looked up, the tested form may be a part): as the sequence (P41597 whole entry, the tested form may be a part) above

[5] = species: Homo sapiens; assay: Selectivity ratio of IC50 for human TEV protease site linked CCR1 expressed in human U20S cell membranes co-expressing Gal4-VP16 transcription factor to IC50 for human TEV protease site linked CCR2b expressed in human U20S cell membranes co-expressing Gal4-VP16 transcription factor; type: cell-based
[6] = target: T3, C-C chemokine receptor type 1; assay: (§1) Antagonist activity at human TEV protease site linked CCR1 expressed in human U20S cell membranes co-expressing Gal4-VP16 transcription factor assessed as reduction in CCL3-induced G-protein activation preincubated for 30 mins in presence of CCL3 followed by incubation of 90 mins by [35S]GTPgammaS binding assay; type: functional
Summary of the method: (§2)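 Stably transfected U2OS membranes (10 μg; human CCR1 or CCR2b) in 50 mM Tris-HCl pH 7.4 with 5 mM MgCl2, 100 mM NaCl, 1 mM EDTA, 0.05% BSA, 10 μM GDP and 10 μg saponin. Preincubated with graded compound plus 8 nM CCL3 (CCR1) or 20 nM CCL2 (CCR2), then 0.3 nM [35S]GTPγS for 90 min at 25 °C.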

[7] = target: T1, C-C chemokine receptor type 2; assay: as §1, with “CCR2b” for “CCR1”, “CCL2-induced” for “CCL3-induced”, “CCL2” for “CCL3”; type: functional; summary of the method: as §2
Target sequence in this assay (P41597 whole entry, the tested form may be a part): as the sequence (P41597 whole entry, the tested form may be a part) above

[8] = target: T1, C-C chemokine receptor type 2; assay: Inverse agonist activity at human TEV protease site linked CCR2b expressed in human U20S cell membranes co-expressing Gal4-VP16 transcription factor assessed as decrease in basal activity at 100 uM after 90 mins in presence of GDP by [35S]GTPgammaS binding assay relative to control; type: functional
Summary of the method: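 Basal G-protein activation on human CCR2b U2OS membranes (10 μg) plus 10 μg saponin and 10 μM GDP, pH 7.4 Tris buffer with NaCl, EDTA and BSA, no CCL2. Compound preincubated 30 min at 25 °C, then 90 min with 0.3 nM [35S]GTPγS. Bound label measured after filtration; change from basal.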
Target sequence in this assay (P41597 whole entry, looked up, the tested form may be a part): as the sequence (P41597 whole entry, the tested form may be a part) above

[9] = target: T2, C-C chemokine receptor type 1 (Homo sapiens); assay: Inverse agonist activity at human TEV protease site linked CCR1 expressed in human U20S cell membranes co-expressing Gal4-VP16 transcription factor assessed as decrease in basal activity after 90 mins in presence of 1 uM GDP by [35S]GTPgammaS binding assay relative to control; type: functional
Summary of the method: (§3)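 Basal [35S]GTPγS binding on human CCR1 U2OS membranes (10 μg) with saponin, in Tris/MgCl2/NaCl/EDTA/0.05% BSA, pH 7.4, without chemokine. Compound was tested at 100 μM with GDP at 1, 10 or 20 μM. Preincubation was 30 min at 25 °C, then 90 min after adding 0.3 nM [35S]GTPγS. Filtration and scintillation read-out; decrease versus basal.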

[10] = target: T2, C-C chemokine receptor type 1 (Homo sapiens); assay: Inverse agonist activity at human TEV protease site linked CCR1 expressed in human U20S cell membranes co-expressing Gal4-VP16 transcription factor assessed as decrease in basal activity at 100 uM after 90 mins in presence of 1 uM GDP by [35S]GTPgammaS binding assay relative to control; type: functional; summary of the method: as §3
[11] = target: T2, C-C chemokine receptor type 1 (Homo sapiens); assay: Inverse agonist activity at human TEV protease site linked CCR1 expressed in human U20S cell membranes co-expressing Gal4-VP16 transcription factor assessed as decrease in basal activity at 100 uM after 90 mins in presence of 10 uM GDP by [35S]GTPgammaS binding assay relative to control; type: functional; summary of the method: as §3
[12] = target: T2, C-C chemokine receptor type 1 (Homo sapiens); assay: Inverse agonist activity at human TEV protease site linked CCR1 expressed in human U20S cell membranes co-expressing Gal4-VP16 transcription factor assessed as decrease in basal activity at 100 uM after 90 mins in presence of 20 uM GDP by [35S]GTPgammaS binding assay relative to control; type: functional; summary of the method: as §3

Compound	Ki ([1]; read-out: Ki) [nM]	Ki [3]	inhibition [4] [%]	other results
Cc1ccc(N2C(=O)C(O)=C(C(=O)C(C)(C)C)C2C2CCCCC2)cc1 (stereo not drawn)	158	22 nM	–	Ki ([1]; read-out: pKi (converted)): 155 nM
CC(=O)C1=C(O)C(=O)N(c2ccc(C)cc2)C1c1cccc(C)c1 (stereo not drawn)	–	–	11	inhibition [2]: 47%
CC(=O)C1=C(O)C(=O)N(c2ccc(C)cc2)C1c1cccc(Cl)c1 (stereo not drawn)	–	198 nM	19	–
CC(=O)C1=C(O)C(=O)N(c2ccc(C)cc2)C1c1cccc(Br)c1 (stereo not drawn)	–	181 nM	19	–
Cc1ccc(N2C(=O)C(O)=C(C(=O)c3ccccc3)C2C2CCCCC2)cc1 (stereo not drawn)	–	77 nM	37	–
O=C(C1=C(O)C(=O)N(c2ccc(Br)cc2F)C1C1CCCCC1)C1CC1 (stereo not drawn)	15	5 nM	–	Ratio IC50 [5]: 3; IC50 ([6]; read-out: IC50): 950 nM; IC50 ([6]; read-out: pIC50 (converted)): 933 nM; IC50 ([7]; read-out: IC50): 330 nM; IC50 ([7]; read-out: pIC50 (converted)): 288 nM; Imax [8]: 27%; Activity [9]: Active
COc1ccc(C2C(C(C)=O)=C(O)C(=O)N2c2ccc(C)cc2)cc1 (stereo not drawn)	–	541 nM	5	–
O=C(C1=C(O)C(=O)N(c2ccc(Br)cc2F)C1c1cccc(Br)c1)C1CC1 (stereo not drawn)	–	50 nM	45	IC50 ([6]; read-out: IC50): 8640 nM; IC50 ([6]; read-out: pIC50 (converted)): 8510 nM; IC50 ([7]; read-out: IC50): 8770 nM; Imax [8]: 58%; Activity [9]: Active
CC(=O)C1=C(O)C(=O)N(c2ccc(C)cc2)C1c1ccc(Br)cc1 (stereo not drawn)	214	85.1 nM and 87 nM	–	–
CC(=O)C1=C(O)C(=O)N(c2ccc(C)cc2)C1c1ccc(Cl)cc1 (stereo not drawn)	207	67 nM	–	–
CC(=O)C1=C(O)C(=O)N(c2ccc(C)cc2)C1c1ccccc1 (stereo not drawn)	–	162 nM	39	–
CC(=O)C1=C(O)C(=O)N(c2ccc(Br)cc2F)C1c1cccc(Br)c1 (stereo not drawn)	216	65 nM	–	–
CC(=O)C1=C(O)C(=O)N(c2ccc(C)cc2)C1c1ccc(C)cc1 (stereo not drawn)	–	195 nM and 198 nM	36	–
Cc1ccc(N2C(=O)C(O)=C(C(=O)C3CC3)C2C2CCCCC2)cc1 (stereo not drawn)	160	18.2 nM and 19 nM	–	–
COc1cccc(C2C(C(C)=O)=C(O)C(=O)N2c2ccc(C)cc2)c1 (stereo not drawn)	–	–	0	inhibition [2]: 28%
CC(=O)C1=C(O)C(=O)N(c2ccc(Br)cc2F)C1C1CCCCC1 (stereo not drawn)	6	–	–	Ratio IC50 [5]: 19; IC50 ([6]; read-out: IC50): 590 nM; IC50 ([6]; read-out: pIC50 (converted)): 550 nM; IC50 ([7]; read-out: IC50): 30 nM; Activity [9]: Active
CC(=O)C1=C(O)C(=O)N(c2ccc(Cl)c(C)c2)C1C1CCCCC1 (stereo not drawn)	9	31 nM	–	Ratio IC50 [5]: 48; inhibition [10]: 22%; IC50 ([6]; read-out: IC50): 1940 nM; IC50 ([6]; read-out: pIC50 (converted)): 1860 nM; inhibition [11]: 26%; IC50 ([7]; read-out: IC50): 40 nM; IC50 ([7]; read-out: pIC50 (converted)): 33.9 nM; Ki ([1]; read-out: pKi (converted)): 8.13 nM; inhibition [12]: 25%; Activity [9]: Active

The next lines start with results.

Ki ([1]; read-out: Ki) [nM]	Ki [3]	inhibition [4] [%]	Compound	other results
305	–	–	CC(=O)C1=C(O)C(=O)N(c2cccc(C(F)(F)F)c2)C1C1CCCCC1 (stereo not drawn)	Ki ([1]; read-out: pKi (converted)): 288 nM; inhibition [2]: 25%
92	138 nM and 144 nM	–	CC(=O)C1=C(O)C(=O)N(c2ccc(C(F)(F)F)cc2)C1C1CCCCC1 (stereo not drawn)	–
144	29 nM	–	CCCC(=O)C1=C(O)C(=O)N(c2ccc(C)cc2)C1C1CCCCC1 (stereo not drawn)	Ki ([1]; read-out: pKi (converted)): 138 nM
81	56 nM	–	CC(=O)C1=C(O)C(=O)N(c2ccc(C)cc2)C1C1CCCCC1 (stereo not drawn)	–
17	24 nM	–	CC(=O)C1=C(O)C(=O)N(c2ccc(Br)cc2)C1C1CCCCC1 (stereo not drawn)	–
–	200 nM	31	CCOC(=O)C1=C(O)C(=O)N(c2ccc(C)cc2)C1C1CCCCC1 (stereo not drawn)	–
217	260 nM	–	COc1ccc(N2C(=O)C(O)=C(C(C)=O)C2C2CCCCC2)cc1 (stereo not drawn)	Ki ([1]; read-out: pKi (converted)): 214 nM
158	31 nM	–	CCCCC(=O)C1=C(O)C(=O)N(c2ccc(C)cc2)C1C1CCCCC1 (stereo not drawn)	Ki ([1]; read-out: pKi (converted)): 155 nM
–	–	47	CC(=O)C1=C(O)C(=O)N(c2cccc(F)c2)C1C1CCCCC1 (stereo not drawn)	inhibition [2]: 44%
37	27.5 nM and 29 nM	–	CC(=O)C1=C(O)C(=O)N(c2ccc(C)cc2F)C1C1CCCCC1 (stereo not drawn)	–
66	168 nM	–	CCc1ccc(N2C(=O)C(O)=C(C(C)=O)C2C2CCCCC2)cc1 (stereo not drawn)	Ki ([1]; read-out: pKi (converted)): 64.6 nM
66	28 nM	–	O=C(C1=C(O)C(=O)N(c2ccc(Br)cc2F)C1C1CCCCC1)c1ccccc1 (stereo not drawn)	–
57	47.9 nM and 49 nM	–	CC(=O)C1=C(O)C(=O)N(c2ccc(C)c(F)c2)C1C1CCCCC1 (stereo not drawn)	–
19	38.9 nM and 40 nM	–	CC(=O)C1=C(O)C(=O)N(c2ccc(Cl)cc2)C1C1CCCCC1 (stereo not drawn)	–
–	–	45	CC(=O)C1=C(O)C(=O)N(c2ccccc2)C1C1CCCCC1 (stereo not drawn)	inhibition [2]: 42%
316	40.7 nM and 42 nM	–	Cc1ccc(N2C(=O)C(O)=C(C(=O)C(C)C)C2C2CCCCC2)cc1 (stereo not drawn)	–
96	56 nM	–	CC(=O)C1=C(O)C(=O)N(c2ccc(C)cc2)C1C1CCCCCC1 (stereo not drawn)	–
239	525 nM and 541 nM	–	CC(=O)C1=C(O)C(=O)N(c2cccc(Cl)c2)C1C1CCCCC1 (stereo not drawn)	–
18	43 nM	–	CC(=O)C1=C(O)C(=O)N(c2ccc(C)c(C)c2)C1C1CCCCC1 (stereo not drawn)	–
–	–	6	Cc1ccc(N2C(=O)C(O)=C(C(=O)OC(C)C)C2C2CCCCC2)cc1 (stereo not drawn)	inhibition [2]: 36%
170	57 nM	–	CC(=O)C1=C(O)C(=O)N(c2ccc(C)cc2)C1C1CCCCCCC1 (stereo not drawn)	Ki ([1]; read-out: pKi (converted)): 162 nM
265	500 nM	–	CC(=O)C1=C(O)C(=O)N(c2cccc(C)c2)C1C1CCCCC1 (stereo not drawn)	–
104	30 nM	–	CCC(=O)C1=C(O)C(=O)N(c2ccc(C)cc2)C1C1CCCCC1 (stereo not drawn)	–
